A selection: hits, their analogues and other compounds. The true share with any hit is near 1.7%.
STEP inh = blocks human striatal-enriched tyrosine phosphatase. P54829. recombinant STEP, OMFP fluorogenic substrate, fluorescence. hit rate 0.25% among 360,000. inhibition, % at 20 µM;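 active = inhibition at 20 µM, scaled per plate between control wells, above about 37%, limit read from the data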
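Assay system: isolated STEP enzyme / Timing: 20 min at room temperature, dark / Doses: 20 µM, 1% DMSO / Technique: fluorescence intensity, excitation 480 nm, emission 540 nm / Reagent: fluorogenic phosphatase substrate OMFP at 25 µM final / Measure: percent inhibition scaled to no-enzyme and uninhibited-enzyme controls, plate-pattern corrected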
SUMO1 PPI mod = alters human SUMO1 binding to SIM partners. P63165. hit rate 0.33% among 360,000. SUMO1 binding to a labelled peptide, TR-FRET, 1 h. AID 602429. inhibition, % at 20 µM; in the data active = inhibition above about 37%
Target sequence (P63165 whole entry, looked up): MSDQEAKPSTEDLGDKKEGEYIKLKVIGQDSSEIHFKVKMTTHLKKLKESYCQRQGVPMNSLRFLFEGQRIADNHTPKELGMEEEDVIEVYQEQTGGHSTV
DNMT1 block = DNMT1 (human) enzyme inhibition. P26358. DNMT1 molecular beacon, Hinp1I cleavage, fluorescence. inhibition (reported as % activation of signal), % at 10 µM. hit rate 0.83% among 360,000. AID 588458; in the data active = inhibition above about 50%
LMPTP block = blocks human LMPTP phosphatase | inhibition, % at 20 µM | P24666 | hit rate 0.22% among 360,000 | recombinant LMPTP-A, OMFP fluorogenic substrate, fluorescence intensity;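 active = compounds that cut the enzyme signal by at least half of the control window in the single-dose screen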
Target sequence (P24666 whole entry, looked up): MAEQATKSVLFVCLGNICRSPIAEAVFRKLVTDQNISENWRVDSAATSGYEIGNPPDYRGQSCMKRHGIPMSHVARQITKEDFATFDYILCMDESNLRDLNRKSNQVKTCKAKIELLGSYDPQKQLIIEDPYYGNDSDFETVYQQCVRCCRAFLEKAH
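Material: LMPTP-A; amount: 0.625 nM enzyme; doses: single 20 µM dose; times: reaction 50 min, room temperature, dark; technique: fluorescence intensity of OMFP turnover product; benchmarks: no-enzyme and uninhibited controls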
Scp1 inh = Scp-1 (human) phosphatase inhibition | Recombinant Scp1, phosphopeptide, malachite green phosphate absorbance | Q9GZU7 | hit rate 0.88% among 340,000 | inhibition, % at 20 µM | AID 493091;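 active = inhibition above about 50% at 20 µM, limit read from the data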
Target sequence (Q9GZU7 76-261 limits assumed): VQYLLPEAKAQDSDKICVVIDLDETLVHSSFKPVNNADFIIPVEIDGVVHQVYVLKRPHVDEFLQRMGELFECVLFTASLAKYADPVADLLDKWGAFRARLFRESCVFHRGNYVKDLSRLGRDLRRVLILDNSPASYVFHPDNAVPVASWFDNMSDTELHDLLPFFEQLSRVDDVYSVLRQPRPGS
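assay system = SCP-1 phosphatase catalytic domain, residues 76-261 | buffer or medium = 50 mM Tris acetate pH 5.5, 0.005% Tween-20, 10 mM MgCl2 | incubation = enzyme reaction 45 min at room temperature, colour 5 min, stabilisation 30 min | signal = Phosphate-binding colour reagent, absorbance read at 630 nm | measure = % inhibition at 20 µM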
Beacon interf DR = beacon fluorescence artifact, dose response counter-screen; 200 tested, under 10 active; IC50, µM; molecular beacon fluorescence, spectral interference counter-screen; shares compounds with DNMT1 block; call rule not given here
DNMT1 confirm = confirmation of human DNMT1 inhibitors | DNMT1 molecular beacon HinP1I cleavage, fluorescence | inhibition, % at 10 µM | shares compounds with DNMT1 block | hit rate 8% among 2,300;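 active = average inhibition of at least 30% in the single-concentration confirmation test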
DNMT1 interf = beacon fluorescence artifact counter-screen. DNMT1 molecular beacon spectral interference counterscreen, fluorescence 485/520. activation (fluorescence interference), % at 10 µM. hit rate 1% among 2,300. shares compounds with DNMT1 block. AID 602387;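 active = activation of at least 30% at 10 µM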;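 note: DNMT1 catalytic domain with a HinP1I cleavage step and a FAM/dabcyl DNA beacon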
A number is an active result; n = inactive; x = no result given.

SMILES | STEP inh | SUMO1 PPI mod | DNMT1 block | LMPTP block | Scp1 inh | DNMT1 confirm | DNMT1 interf | others
Cc1cc(=O)c(C(=O)Nc2cccc(N3CCCC3=O)c2)nn1-c1ccccc1F | n | n | 84.7 | n | n | n | n
O=C(NCCCN1CCCC1=O)c1cccc(S(=O)(=O)N2CCN(c3ccc(F)cc3)CC2)c1 | n | n | n | n | n | x | x
O=C(O)C1Nc2c(C(F)(F)F)ccc(Cl)c2C2C=CCC12 (centres undefined) | n | n | n | n | n | x | x
CC(C)n1cc(CN2CCCC(C(=O)Nc3ccccc3Oc3cccnc3)C2)cn1 (centres undefined) | n | n | n | n | n | x | x
Nc1nnnn1/N=C/c1cc(Cl)cc(Cl)c1O | n | n | n | n | n | x | x
O=C(COC(=O)C12CC3CC(CC(C3)C1)C2)Nc1ccc([N+](=O)[O-])cc1Cl | n | n | 71.6 | n | n | n | n
COc1ccc(CNC(=O)[C@H](C)NC(=O)C2CCN(C(=O)[C@@H](N)Cc3ccccc3)CC2)cc1 | n | n | n | n | n | x | x
Clc1nc2ccccc2cc1/C=N/Nc1nc2ccccc2[nH]1 | n | n | 55 | n | n | n | n
O=C(Nc1cc2c(oc1=O)CCCC2=O)c1ccc(Cl)cc1 | n | n | 97 | n | 68 | n | n
CCc1cccc(OCCCCN(CC)CC)c1 | n | n | 55 | n | n | n | n
C=CCC[C@@H](Cc1ccc(F)cc1)C(=O)OC[C@@H](Cc1c[nH]c2ccccc12)NC(=O)[C@@H](CC=C)CC(=O)N[C@H](CO)Cc1ccccc1 | n | n | 74 | 60 | n | n | n
Cc1nn(-c2ccccc2)c(N2CCCC2)c1/C=N/NC(=O)c1cccc(S(=O)(=O)Nc2ccc(Cl)cc2)c1 | n | n | n | n | n | x | x
CC(C)(C)c1ccc(C(=O)N/C(=C\c2ccco2)C(=O)O)cc1 | n | n | n | n | n | x | x
C=CCn1c(SCC(=O)c2[nH]c(C)c(C(=O)OCC)c2C)nc2scc(-c3ccccc3)c2c1=O | n | n | 57 | n | n | n | n
COCC1OC(OC(C)C(O)c2cnc3nc(N)[nH]c(=O)c3n2)C(O)C(OC)C1O (centres undefined) | n | n | n | n | x | x | x
Cc1cc(C)c(C)c(SCC(=O)Nc2oc(C)c3c(C)n[nH]c(=O)c23)c1C | n | n | n | n | n | x | x
c1ccc(-c2cnn3c(-c4ccccc4)c(-c4ccccc4)nc3n2)cc1 | n | n | 178 | n | n | n | 60
Cc1ccc(NC(=O)CSc2ncccc2C(=O)Oc2cccc([N+](=O)[O-])c2)cc1Cl | n | n | 53 | n | n | n | n
Cc1nc2ccc(NC(=O)N3CCCCC3)cc2nc1C | n | n | n | n | n | x | x
O=C(CN(C(=O)CCC(=O)Nc1nccs1)c1ccccc1F)NCc1ccccc1 | n | n | n | n | n | x | x
CC(C)c1nc(SCC(=O)Nc2c[nH]c(=O)[nH]c2=O)c2cnn(-c3ccccc3)c2n1 | n | n | 53 | n | n | n | n
CC(=O)Nc1ccc(SCC(=O)c2cc(C)n(-c3ccccc3)c2C)cc1 | n | n | n | n | n | x | x
Cc1cc(-c2ccco2)c(C#N)c2nc3ccccc3n12 | n | n | 69 | 73 | 66 | n | n
Cc1c(C(=O)NCCC2=CCCCC2)oc2ccc(S(=O)(=O)N3CCOCC3)cc12 | n | n | n | n | n | x | x
Cc1ccc(OCc2ccoc2C(=O)O)cc1C | n | n | 54 | n | n | n | n
Cc1nc2c(=O)[nH]c(=S)[nH]c2[nH]c1=O | n | 54.7 | 78.9 | n | 95.7 | n | n
Cc1cc(OCC(=O)Nc2ccc(N3CCCC3)cc2)cc(C)c1Cl | n | n | 71 | n | n | n | n
CN(C)CC1CCC/C(=C\c2ccc(OC(=O)/C=C/c3ccc(Cl)c(Cl)c3)cc2)C1=O (centres undefined) | n | n | 50 | n | n | n | n
O=C(O)c1cc(-c2ccco2)nn1-c1ccc(Cl)cc1 | n | n | 96 | n | 67 | n | n
Cc1nn(-c2cccc(Cl)c2)c2nc(-c3ccco3)cc(C(=O)O)c12 | n | 40 | 71 | n | n | n | n

Bioassay records (PubChem BioAssay)
